In ChEMBL document CHEMBL4715736, “Identification of anticancer agents based on the thieno[2,3-b]pyridine and 1H-pyrazole molecular scaffolds” (2016):

Tests used:
Format in all cases: functional
NCI-H23 = assay: Growth inhibition of human NCI-H23 cells assessed as cell growth at 0.01 uM incubated for 48 hrs by sulforhodamine B assay relative to control; settings: read-out: Activity
T47D = assay: Growth inhibition of human T47D cells assessed as cell growth at 0.01 uM incubated for 48 hrs by sulforhodamine B assay relative to control; settings: read-out: Activity
HCC 2998 [1] = assay: Growth inhibition of human HCC 2998 cells assessed as cell growth at 0.1 uM incubated for 48 hrs by sulforhodamine B assay relative to control; settings: read-out: Activity
Summary of the method: (§1)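 NCI Developmental Therapeutics Program NCI60 panel. Compounds that were active in the 10 µM one-dose screen went on to dose–response testing. Growth at each concentration is expressed relative to untreated control (100%). GI50 (concentration giving 50% of maximal inhibition of proliferation) and TGI (concentration giving total growth inhibition) were derived from the curves.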

OVCAR-3 = assay: Growth inhibition of human OVCAR-3 cells assessed as cell growth at 0.01 uM incubated for 48 hrs by sulforhodamine B assay relative to control; settings: read-out: Activity
CAKI-1 = assay: Growth inhibition of human CAKI-1 cells incubated for 48 hrs by sulforhodamine B assay; settings: for CC50: read-out: LC50 (the source's name); summary of the method: as §1
BT-549 [2] = assay: Growth inhibition of human BT-549 cells incubated for 48 hrs by sulforhodamine B assay; settings: for CC50: read-out: LC50 (the source's name); summary of the method: as §1
RXF 393 = assay: Growth inhibition of human RXF 393 cells assessed as cell growth at 1 uM incubated for 48 hrs by sulforhodamine B assay relative to control; settings: read-out: Activity
IGROV-1 = assay: Growth inhibition of human IGROV-1 cells assessed as cell growth at 1 uM incubated for 48 hrs by sulforhodamine B assay relative to control; settings: read-out: Activity
BT-549 [3] = assay: Growth inhibition of human BT-549 cells assessed as cell growth at 0.1 uM incubated for 48 hrs by sulforhodamine B assay relative to control; settings: read-out: Activity
NCI-H226 = assay: Growth inhibition of human NCI-H226 cells assessed as cell growth at 100 uM incubated for 48 hrs by sulforhodamine B assay relative to control; settings: read-out: Activity
TK-10 [4] = assay: Growth inhibition of human TK-10 cells assessed as cell growth at 100 uM incubated for 48 hrs by sulforhodamine B assay relative to control; settings: read-out: Activity
MDA-MB-231 = assay: Growth inhibition of human MDA-MB-231 cells assessed as cell growth at 1 uM incubated for 48 hrs by sulforhodamine B assay relative to control; settings: read-out: Activity
OVCAR-8 = assay: Growth inhibition of human OVCAR-8 cells assessed as cell growth at 1 uM incubated for 48 hrs by sulforhodamine B assay relative to control; settings: read-out: Activity
MOLT-4 = assay: Growth inhibition of human MOLT-4 cells assessed as cell growth at 100 uM incubated for 48 hrs by sulforhodamine B assay relative to control; settings: read-out: Activity
U-251 [5] = assay: Growth inhibition of human U-251 cells assessed as cell growth at 0.1 uM incubated for 48 hrs by sulforhodamine B assay relative to control; settings: read-out: Activity
LOX IMVI = assay: Growth inhibition of human LOX IMVI cells assessed as cell growth at 100 uM incubated for 48 hrs by sulforhodamine B assay relative to control; settings: read-out: Activity
DU-145 = assay: Growth inhibition of human DU-145 cells assessed as cell growth at 1 uM incubated for 48 hrs by sulforhodamine B assay relative to control; settings: read-out: Activity; summary of the method: as §1
SW-620 [6] = assay: Growth inhibition of human SW-620 cells assessed as cell growth at 0.1 uM incubated for 48 hrs by sulforhodamine B assay relative to control; settings: read-out: Activity
SF-268 = assay: Growth inhibition of human SF-268 cells assessed as cell growth at 0.1 uM incubated for 48 hrs by sulforhodamine B assay relative to control; settings: read-out: Activity
SK-MEL-28 = assay: Growth inhibition of human SK-MEL-28 cells incubated for 48 hrs by sulforhodamine B assay
Summary of the method: (§2)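 NCI DTP 60-line human tumour panel. Dose-response curves were run only for ligands active in the initial 10 µM screen. GI50 (concentration giving 50% of maximal inhibition of proliferation) and TGI (concentration giving total growth inhibition) were derived from these curves.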

SNB-19 = assay: Growth inhibition of human SNB-19 cells assessed as cell growth at 100 uM incubated for 48 hrs by sulforhodamine B assay relative to control; settings: read-out: Activity
HCT-116 [7] = assay: Growth inhibition of human HCT-116 cells assessed as cell growth at 1 uM incubated for 48 hrs by sulforhodamine B assay relative to control; settings: read-out: Activity
NCI-H322M = assay: Growth inhibition of human NCI-H322M cells assessed as cell growth at 0.01 uM incubated for 48 hrs by sulforhodamine B assay relative to control; settings: read-out: Activity
HCC 2998 [8] = assay: Growth inhibition of human HCC 2998 cells assessed as cell growth at 1 uM incubated for 48 hrs by sulforhodamine B assay relative to control; settings: read-out: Activity; summary of the method: as §1
MDA-MB-435 = assay: Growth inhibition of human MDA-MB-435 cells assessed as cell growth at 100 uM incubated for 48 hrs by sulforhodamine B assay relative to control; settings: read-out: Activity
TK-10 [9] = assay: Growth inhibition of human TK-10 cells incubated for 48 hrs by sulforhodamine B assay; settings: for CC50: read-out: LC50 (the source's name); summary of the method: as §2
A549 = assay: Growth inhibition of human A549/ATCC cells assessed as cell growth at 100 uM incubated for 48 hrs by sulforhodamine B assay relative to control; settings: read-out: Activity; summary of the method: as §1
SW-620 [10] = assay: Growth inhibition of human SW-620 cells assessed as cell growth at 1 uM incubated for 48 hrs by sulforhodamine B assay relative to control; settings: read-out: Activity
U-251 [11] = assay: Growth inhibition of human U-251 cells incubated for 48 hrs by sulforhodamine B assay; summary of the method: as §2
SK-MEL-2 = assay: Growth inhibition of human SK-MEL-2 cells assessed as cell growth at 0.1 uM incubated for 48 hrs by sulforhodamine B assay relative to control; settings: read-out: Activity
K562 = assay: Growth inhibition of human K562 cells assessed as cell growth at 100 uM incubated for 48 hrs by sulforhodamine B assay relative to control; settings: read-out: Activity
HCT-116 [12] = assay: Growth inhibition of human HCT-116 cells incubated for 48 hrs by sulforhodamine B assay
Summary of the method: (§3)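 NCI60 panel at the NCI Developmental Therapeutics Program. Only compounds active in the 10 µM screen went to dose-response testing. GI50, the concentration giving 50% of maximal inhibition of proliferation, and TGI, the concentration giving total growth inhibition, were derived from the dose-response curves.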

Malme-3M = assay: Growth inhibition of human Malme-3M cells assessed as cell growth at 100 uM incubated for 48 hrs by sulforhodamine B assay relative to control; settings: read-out: Activity
SK-MEL-5 = assay: Growth inhibition of human SK-MEL-5 cells incubated for 48 hrs by sulforhodamine B assay; summary of the method: as §2
KM12 = assay: Growth inhibition of human KM12 cells incubated for 48 hrs by sulforhodamine B assay; summary of the method: as §3

SMILES: Cc1cc(C)c(NC(=O)c2sc3nc4c(cc3c2N)CN(Cc2ccccc2)CC4)c(C)c1
- growth at 0.01 µM (NCI-H23): 102%
- growth at 0.01 µM (T47D): 90%
- growth at 0.1 µM (HCC 2998 [1]): 98%
- growth at 0.01 µM (OVCAR-3): 104%
- GI50 (CAKI-1): 2.81 µM
- TGI (CAKI-1): > 100 µM
- CC50 (CAKI-1): > 100 µM
- GI50 (BT-549 [2]): 4.05 µM
- TGI (BT-549 [2]): 57.6 µM
- CC50 (BT-549 [2]): > 100 µM
- growth at 1 µM (RXF 393): 78%
- growth at 1 µM (IGROV-1): 85%
- growth at 0.1 µM (BT-549 [3]): 91%
- growth at 100 µM (NCI-H226): 20%
- growth at 100 µM (TK-10 [4]): 5%
- growth at 1 µM (MDA-MB-231): 89%
- growth at 1 µM (OVCAR-8): 91%
- growth at 100 µM (MOLT-4): 10%
- growth at 0.1 µM (U-251 [5]): 96%
- growth at 100 µM (LOX IMVI): -83%
- growth at 1 µM (DU-145): 95%
- growth at 0.1 µM (SW-620 [6]): 98%
- growth at 0.1 µM (SF-268): 100%
- GI50 (SK-MEL-28): 6.97 µM
- LC50 (SK-MEL-28): > 100 µM
- TGI (SK-MEL-28): 40.4 µM
- growth at 100 µM (SNB-19): 25%
- growth at 1 µM (HCT-116 [7]): 79%
- growth at 0.01 µM (NCI-H322M): 96%
- growth at 1 µM (HCC 2998 [8]): 103%
- growth at 100 µM (MDA-MB-435): -58%
- GI50 (TK-10 [9]): 5.06 µM
- TGI (TK-10 [9]): > 100 µM
- CC50 (TK-10 [9]): > 100 µM
- growth at 100 µM (A549): 13%
- growth at 1 µM (SW-620 [10]): 76%
- GI50 (U-251 [11]): 4.35 µM
- LC50 (concentration killing 50% of cells) (U-251 [11]): > 100 µM
- TGI (U-251 [11]): 24.2 µM
- growth at 0.1 µM (SK-MEL-2): 113%
- growth at 100 µM (K562): 13%
- GI50 (HCT-116 [12]): 2.89 µM
- LC50 (concentration killing 50% of cells) (HCT-116 [12]): 67.2 µM
- TGI (HCT-116 [12]): 16 µM
- growth at 100 µM (Malme-3M): -17%
- GI50 (SK-MEL-5): 1.47 µM
- LC50 (SK-MEL-5): > 100 µM
- TGI (SK-MEL-5): 11.5 µM
- GI50 (KM12): 3.26 µM
- LC50 (KM12): > 100 µM
- TGI (KM12): 43.1 µM

SMILES: CN1CCc2nc3sc(C(N)=O)c(N)c3c(-c3cccs3)c2C1
- growth at 0.01 µM (NCI-H23): 97%
- growth at 0.01 µM (T47D): 97%
- growth at 0.1 µM (HCC 2998 [1]): 99%
- growth at 0.01 µM (OVCAR-3): 110%
- GI50 (CAKI-1): 2.82 µM
- TGI (CAKI-1): > 100 µM
- CC50 (CAKI-1): > 100 µM
- GI50 (BT-549 [2]): 3.26 µM
- TGI (BT-549 [2]): 35.5 µM
- CC50 (BT-549 [2]): > 100 µM
- growth at 1 µM (RXF 393): 55%
- growth at 1 µM (IGROV-1): 129%
- growth at 0.1 µM (BT-549 [3]): 114%
- growth at 100 µM (NCI-H226): 14%
- growth at 100 µM (TK-10 [4]): -6%
- growth at 1 µM (MDA-MB-231): 97%
- growth at 1 µM (OVCAR-8): 82%
- growth at 100 µM (MOLT-4): -4%
- growth at 0.1 µM (U-251 [5]): 98%
- growth at 100 µM (LOX IMVI): 2%
- growth at 1 µM (DU-145): 108%
- growth at 0.1 µM (SW-620 [6]): 110%
- growth at 0.1 µM (SF-268): 110%
- GI50 (SK-MEL-28): 2.91 µM
- LC50 (SK-MEL-28): > 100 µM
- TGI (SK-MEL-28): 9.59 µM
- growth at 100 µM (SNB-19): 14%
- growth at 1 µM (HCT-116 [7]): 75%
- growth at 0.01 µM (NCI-H322M): 96%
- growth at 1 µM (HCC 2998 [8]): 94%
- growth at 100 µM (MDA-MB-435): 3%
- GI50 (TK-10 [9]): 3.32 µM
- TGI (TK-10 [9]): 13.1 µM
- CC50 (TK-10 [9]): > 100 µM
- growth at 100 µM (A549): 9%
- growth at 1 µM (SW-620 [10]): 116%
- GI50 (U-251 [11]): 3.18 µM
- LC50 (concentration killing 50% of cells) (U-251 [11]): > 100 µM
- TGI (U-251 [11]): > 100 µM
- growth at 0.1 µM (SK-MEL-2): 114%
- growth at 100 µM (K562): 2%
- GI50 (HCT-116 [12]): 2.31 µM
- LC50 (concentration killing 50% of cells) (HCT-116 [12]): > 100 µM
- TGI (HCT-116 [12]): > 100 µM
- growth at 100 µM (Malme-3M): -11%
- GI50 (SK-MEL-5): 1.43 µM
- LC50 (SK-MEL-5): > 100 µM
- TGI (SK-MEL-5): 5.24 µM
- GI50 (KM12): 2.7 µM
- LC50 (KM12): > 100 µM
- TGI (KM12): > 100 µM
